Variants at the floor of the assay were thinned out.
B1: tRNA (parent)
chain: GUUCCGUUGGCGUAAUGGUAACGCGUCUCCCUCCUAAGGAGAAGACUGCGGGUUCGAGUCCCGUACGGAACG

Variants of: B1
Experiment: yeast fitness relative to wild type (ratio to wild type); higher = fitter; tRNA-Arg(CCU), competitive growth, 37 C, YPD
Procedure, shortened: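 Variants of the tRNA-Arg(CCU) gene, chemically synthesised with a 3% per-site mutation rate at 69 sites, were placed at the native genomic locus in Saccharomyces cerevisiae. The pooled strains were competed in YPD at 37°C for 24 hours in six parallel replicates. Gene amplicons from the start population and from each end population were read by 100-nucleotide paired-end sequencing. Darwinian fitness relative to wild type came from changes in genotype frequencies; genotypes needed ≥ 100 starting reads, and estimates < 0.5 were set to 0.5.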

Variant | yeast fitness
C4A A21G G68A | 0.7
C4A C33U A57G C66G | ≤ 0.5
C4A C24A G52C A57C U59A G63A | ≤ 0.5
C4A C5A C60A | 0.671
C4A A37U A43G G58C C60G | 0.654
C4A A14G G52C C66U | ≤ 0.5
C4A C33A G39C C49U U54A A70U | ≤ 0.5
U3G U28C | 0.888
U3G U28A | 0.605
C4A C5U G17A G52C | 0.581
C4A C5U C22G G44C | ≤ 0.5
C4A C11U G56C C62G G68C | ≤ 0.5
C4A C5G U54A C62U | 0.536
C4A C5G G39C | ≤ 0.5
C4A C33G G41C G56C G58A G63C A65U | ≤ 0.5
C4A C46U | 0.903
C4A C46A | 0.997
C4A C30G A40U C60G G63C | ≤ 0.5
C4A C24G G44C | ≤ 0.5
C4A C33A A65G | ≤ 0.5
C4A C11U A21U G23A U64C G67A | 0.581
C4A C29G A57G U59A A69U | ≤ 0.5
C4A A15C A69C | ≤ 0.5
C4A C24G G44C A70U | ≤ 0.5

Variant | yeast fitness
C4A A14U A20C U28G C61U C62A | ≤ 0.5
C4A C33A G39C G51C C62U A69C | ≤ 0.5
C4A A65C | 0.658
C4A C46A G56A | 0.736
C4A C49A G58A | ≤ 0.5
C4A A45U U47A | ≤ 0.5
C4A A40U G52C C60G A69C | 0.55
C4A A42G | 0.991
C4A A42C | 0.794
U3G U53A | 0.662
C4A A21U C27A G41C | ≤ 0.5
C4A A21G A65U | 0.668
C4A C30U U59A | ≤ 0.5
C4A C29A C34A C62U | ≤ 0.5
C4A C31U | 0.864
C4A A40U G52C C60G | 0.552
C4A C5G C66G | 0.597
C4A C5G C66U | 0.538
C4A C22G C49A C55U C66A A69C | ≤ 0.5
C4A C24G C62U A69C | 0.567
C4A C27A G38A C62A | ≤ 0.5
C4A C11U U32A G38C U47A | ≤ 0.5
C4A A15U G18C G56C | ≤ 0.5
C4A C30A G48C | ≤ 0.5

Variant | yeast fitness
C4A C29G A57G U59A G68U A70G | 0.571
C4A C31A U35C A45U A69U | ≤ 0.5
C4A C24U C55A A65C | ≤ 0.5
C4A A57G C62G C66G | ≤ 0.5
C4A A21G | 0.974
C4A A21C | 0.775
C4A C31U U35C | ≤ 0.5
C4A C34U G38C C49G | ≤ 0.5
C4A A15G A40G U64A | ≤ 0.5
C4A A15G C33U C62U | ≤ 0.5
C4A A21U U47G | 0.535
C4A C5G A20C A40U C61G | ≤ 0.5
C4A C30G A40C C55A G58C A65U A70U | ≤ 0.5
C4A A14U A20C U28G U32A | ≤ 0.5
C4A A40U A43G A65U | ≤ 0.5
C4A C29G A40U C55A G67C | ≤ 0.5
C4A C31G A45G G50C G63A | ≤ 0.5
C4A A20G C60A A70C | ≤ 0.5
C4A C5U U8C U47C U64A | ≤ 0.5
C4A C31G G51C | 0.524
C4A A37G G63C | 0.552
C4A C5A C22A U28G C33G A57G G67C | ≤ 0.5
C4A A65U A69U | 0.774
C4A C31A U32A | ≤ 0.5

Variant | yeast fitness
U3G U26A A65G | ≤ 0.5
C4A A15G G56C C60A | ≤ 0.5
C4A C11G C31A A42G | ≤ 0.5
C4A C5G C46G | ≤ 0.5
C4A C5U U19A | 0.532
C4A C5A C29G G38C A65U | ≤ 0.5
C4A C5G | 0.571
C4A C31G C55A | 0.534
C4A A37U G51A | ≤ 0.5
C4A C31U A42C | 0.572
C4A C31U A42U | 0.618
C4A A42U C55G | ≤ 0.5
C4A A15C C60U U64A C66A G68A A69G | ≤ 0.5
C4A A14U A20C U28G U54C | ≤ 0.5
C4A A42C C66G G68C | ≤ 0.5
C4A C46U A57C | 0.529
C4A C31A A45U | ≤ 0.5
C4A C22G C29U G68C | ≤ 0.5
C4A C11G A69U | ≤ 0.5
C4A A36G C46G A57C | ≤ 0.5
C4A A20C G68A | ≤ 0.5
U3G U64G | 0.716
C4A A14C G38A U59G | ≤ 0.5
C4A A15G C31U C33U | ≤ 0.5

Variant | yeast fitness
C4A C30G U47C C49G | ≤ 0.5
C4A C22U C24A C29A A36C G52A U53A | ≤ 0.5
C4A A20G G44C A45G C55U | ≤ 0.5
C4A C5G C24G C29U | ≤ 0.5
U3G U59A | 0.793
C4A C5A A20U C46U G48A | ≤ 0.5
C4A A15U G48A | 0.559
C4A C11U G39C A45C | ≤ 0.5
C4A C33U A36C A40G | ≤ 0.5
C4A C27G U32C A36G A57G G58A C62U A70U | ≤ 0.5
C4A A37C A42C | 0.506
C4A C33A A40U A70G | ≤ 0.5
U3G U35A | 0.533
C4A C5G A37G C46G | ≤ 0.5
C4A C5U G39C A42C G52C C62U | ≤ 0.5
C4A C34U A57U | ≤ 0.5
U3G U35G A37U U47C G56C A69C | ≤ 0.5
C4A C11A | 0.6
C4A A14C | 0.591
C4A C11G U19G G56C | 0.528
C4A A15G G17A C33U A57U U59C | ≤ 0.5
C4A C24A A42G U59A | ≤ 0.5
C4A A14U A20C U28G C62A | ≤ 0.5
C4A A45U G51A | ≤ 0.5

Variant | yeast fitness
C4A C49G | 0.704
C4A C49U | 0.877
C4A C11G C31A A42G C66A | ≤ 0.5
C4A C24A G67A | ≤ 0.5
C4A A20G C24A G52C U54A | ≤ 0.5
U3G U16G U28C A57U | ≤ 0.5
C4A C27U C33U A36U G63C | ≤ 0.5
C4A C5G G51A C60U G67A | ≤ 0.5
C4A A20G C24G C31G | ≤ 0.5
U3G U16C G39C A45C C49G A69U | ≤ 0.5
C4A C5A U35C G44A G48C C55G A69U | ≤ 0.5
C4A A21U A43G C62A | ≤ 0.5
U3G U16G | 1.02
C4A C22U U28C | ≤ 0.5
C4A A20U A43U U53C U59A C66U | ≤ 0.5
C4A C29U A36G G52C | ≤ 0.5
C4A A36U G50A C61U | ≤ 0.5
C4A C11G U13G G25A | ≤ 0.5
C4A C22G A69C | 0.538
C4A C11G A40U A45U | ≤ 0.5
C4A A20C C27U C49G | ≤ 0.5
C4A C29U C31G C33A | ≤ 0.5
C4A C11A C61U | ≤ 0.5
C4A C11G C31U G38C | 0.552

Variant | yeast fitness
C4A C27U U32C G48C | ≤ 0.5
C4A C22U C33G A45C U53G A69C | 0.57
C4A C11G U19G U53C | 0.698
C4A C5U G52C C61G | ≤ 0.5
C4A A65C G67U | ≤ 0.5
C4A A21G A45U A69U | 0.655
C4A C5G A42G | ≤ 0.5
C4A A21U C27A G41C A70G | ≤ 0.5
C4A C34G A40U U47A G67C | 0.55
C4A C5U C22U C31A C34A | ≤ 0.5
C4A A20U C34A G63C G67C A69U | ≤ 0.5
C4A C34G G68A | ≤ 0.5
C4A A14U C29U | 0.657
C4A A15G G56C | 0.583
C4A A14U A20C U28G | 0.588
C4A A36G A40G C66U | 0.624
C4A A15U | 0.645
C4A A15C | 0.544
C4A C11U A14G A40G G50C | ≤ 0.5
C4A C29U A65G | ≤ 0.5
C4A C5U A36G A42C | ≤ 0.5
C4A C29G A36U U53C | ≤ 0.5
C4A C11U G41A C60G A65G | ≤ 0.5

From the RNAGym collection of RNA variant scans (doi:10.1126/science.aae0568)
